Active and inactive are the calls of the source. No cut-off for these calls is given here.
Key:
[1] = target: T1, Proteasome component C5 (Homo sapiens) (UniProt P20618); assay: Inhibition of human 20S proteasome beta1 caspase-like activity using Ac-nLPnLD-AMC as substrate preincubated for 30 mins before substrate addition measured over 90 mins by fluorescence assay
T1 sequence (whole entry): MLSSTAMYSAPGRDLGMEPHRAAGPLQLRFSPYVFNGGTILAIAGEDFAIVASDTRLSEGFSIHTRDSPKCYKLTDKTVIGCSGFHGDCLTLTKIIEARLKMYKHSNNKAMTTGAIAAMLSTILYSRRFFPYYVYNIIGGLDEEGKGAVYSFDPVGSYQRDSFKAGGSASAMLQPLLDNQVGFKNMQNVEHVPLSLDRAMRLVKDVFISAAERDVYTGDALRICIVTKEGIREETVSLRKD
Method in brief: (§1)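 Purified human 20S proteasome (CP or IP, 0.5 µg/mL) was preincubated with compound for 30 min at room temperature in 20 mM Tris-HCl, 0.5 mM EDTA, 0.035% SDS. Substrates were Ac-nLPnLD-AMC 100 µM for β1, Ac-PAL-AMC 100 µM for β1i, and Boc-LRR-AMC 200 µM for β2/β2i. AMC release was followed 90 min at room temperature, ex 360/em 460 nm.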

NCI-H358 = assay: Cytotoxicity against human NCI-H358 cells after 72 hrs; type: functional, cell-based; settings: NCI-H358, 72 h
Method in brief: (§2)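 Adherent lines, growing in log phase in DMEM or RPMI 1640 with 10% FBS, were plated at 7,000–10,000 cells/well. Compound was added 24 h later at the final concentration. Viability was measured after 72 h by CellTiter Glo luminescence or CellTiter 96 Aqueous One absorbance.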

[2] = target: T2, Proteasome Macropain subunit MB1 (Homo sapiens) (UniProt P28074); assay: Inhibition of human 20S proteasome beta5 chymotrypsin-like activity using Ac-WLA-AMC as substrate preincubated for 30 mins before substrate addition measured over 90 mins by fluorescence assay
T2 sequence (whole entry): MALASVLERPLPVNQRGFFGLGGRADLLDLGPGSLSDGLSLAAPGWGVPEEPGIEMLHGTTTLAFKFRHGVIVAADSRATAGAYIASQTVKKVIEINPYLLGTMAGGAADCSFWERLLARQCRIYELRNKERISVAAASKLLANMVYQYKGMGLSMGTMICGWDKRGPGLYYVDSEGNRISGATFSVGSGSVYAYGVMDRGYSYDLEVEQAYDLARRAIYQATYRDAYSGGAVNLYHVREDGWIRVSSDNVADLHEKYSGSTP

Homo sapiens [3] = species: Homo sapiens; assay: Inhibition of human 20S proteasome beta2i trypsin-like activity using Boc-LRR-AMC as substrate preincubated for 30 mins before substrate addition measured over 90 mins by fluorescence assay; method in brief: as §1
RPMI-8226 [4] = assay: Inhibition of 20S proteasome caspase-like in human RPMI8226 cell extracts using Z-LLE-AMC as substrate preincubated at 1 to 10 uM for 30 mins before substrate addition by fluorescence assay; type: cell-free
Method in brief: (§3)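 Cytosolic extracts of RPMI 8226 cells served as the proteasome source in place of purified enzyme. Extracts were preincubated with compound, and hydrolysis of Suc-LLVY-AMC (CT-L), Z-LLE-AMC (C-L) or Boc-LRR-AMC (T-L) was read by AMC fluorescence at ex 360/em 460 nm.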

Homo sapiens [5] = species: Homo sapiens; assay: Inhibition of human 20S proteasome beta1i chymotrypsin-like activity using Ac-PAL-AMC as substrate preincubated for 30 mins before substrate addition measured over 90 mins by fluorescence assay; method in brief: as §1
Homo sapiens [6] = species: Homo sapiens; assay: Inhibition of human 20S proteasome beta5i chymotrypsin-like activity using Ac-ANW-AMC as substrate preincubated for 30 mins before substrate addition measured over 90 mins by fluorescence assay
RPMI-8226 [7] = assay: Inhibition of 20S proteasome trypsin-like in human RPMI8226 cell extracts using Boc-LRR-AMC as substrate preincubated at 1 to 10 uM for 30 mins before substrate addition by fluorescence assay; type: cell-free; method in brief: as §3
[8] = Cytotoxicity against human H23 cells after 72 hrs; type: functional, cell-based; settings: NCI-H23, 72 h; method in brief: as §2
RPMI-8226 [9] = assay: Inhibition of 20S proteasome chymotrypsin-like in human RPMI8226 cell extracts using Suc-LLVY-AMC as substrate preincubated at 1 to 10 uM for 30 mins before substrate addition by fluorescence assay; type: cell-free; method in brief: as §3
[10] = target: Proteasome Macropain subunit (Homo sapiens) (UniProt P49721); assay: Inhibition of human 20S proteasome beta2 trypsin-like activity using Boc-LRR-AMC as substrate preincubated for 30 mins before substrate addition measured over 90 mins by fluorescence assay; method in brief: as §1
Sequence of Proteasome Macropain subunit (Homo sapiens) (P49721 whole entry): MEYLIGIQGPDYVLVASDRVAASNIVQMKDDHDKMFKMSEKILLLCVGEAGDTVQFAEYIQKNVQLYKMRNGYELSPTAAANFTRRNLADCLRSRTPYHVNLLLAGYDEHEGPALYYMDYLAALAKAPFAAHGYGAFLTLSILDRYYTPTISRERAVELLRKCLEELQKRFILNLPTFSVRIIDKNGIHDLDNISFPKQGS

- inhibition [1]: Active
- inhibition [2]: Active
- inhibition (Homo sapiens [3]): inactive
- inhibition (Homo sapiens [5]): Active
- inhibition (Homo sapiens [6]): Active
- inhibition [10]: inactive
SMILES: Cc1ccc(OS(=O)(=O)c2cccc(C(F)(F)F)c2)c(-c2cc(-c3ccccc3)n(CCN[C@@H]3CCNC3)n2)c1
- IC50 (NCI-H358): 7 µM
- inhibition (RPMI-8226 [4]): Active
- inhibition (RPMI-8226 [7]): inactive
- IC50 [8]: 7 µM
- inhibition (RPMI-8226 [9]): Active

Source: ChEMBL document CHEMBL3407360, “Proteasome inhibitors with pyrazole scaffolds from structure-based virtual screening” (J Med Chem, 2015)
